Activity calls are given as the source filed them. The calls are words filed in the database; no cut-off is given here.
Assays:
[1] = target: Voltage-gated L-type calcium channel (Rattus norvegicus, UniProt P22002+Q02485+P27732); experiment: Affinity to bind dihydropyridine receptor (DHP receptor) by inhibiting the radioligand [3H]nitrendipine; type: protein assay
How it was run: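 [3H]nitrendipine displacement, rat brain cortical membranes. Each compound first screened at 1000 nM; if inhibition exceeded 40%, a four- to seven-point curve with unlabeled compound was run. IC50 generally mean of two experiments, each in triplicate. ">1000 nM" means under 40% inhibition of control binding at 1000 nM.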

[2] = species on record: Rattus norvegicus; experiment: Cardiovascular activity in isolated rat heart, concentration producing 25% increase in CF (cardiac flow).; type: functional
How it was run: (§1)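 Isolated Langendorff-perfused rat heart. Coronary flow (CF), LV +dP/dtmax and heart rate recorded during exposure to test agent. Value is the concentration giving a 25% rise in CF or in LV +dP/dtmax, mean ± SE. At least two hearts per compound.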

[3] = species on record: Rattus norvegicus; experiment: Cardiovascular activity in isolated rat heart, concentration producing 25% increase in LV + dP/dtmax.; type: functional; how it was run: as §1

CCOC(=O)C1=C(C)N=C(CSc2ccccc2C)/C(=C(/O)OCC)C1c1ccccc1C(F)(F)F (stereo not given)
IC50 [1]: 49 nM

CCO/C(O)=C1\C(CS(=O)(=O)c2ccncc2)=NC(C)=C(C#N)C1c1ccccc1Cl (stereo not given)
IC50 [1]: 713 nM

CCO/C(O)=C1\C(CSc2ccncc2)=NC(C)=C(C#N)C1c1ccccn1 (stereo not given)
IC50 [1]: > 1000 nM

CCO/C(O)=C1\C(CSc2ccccc2Cl)=NC(C)=C(C(=O)OC)C1c1ccccc1C(F)(F)F (stereo not given)
IC50 [1]: 36 nM

CCOC(=O)C1=C(C)N=C(CSc2ccncc2)/C(=C(/O)OCC)C1c1ccccc1C(F)(F)F (stereo not given)
IC50 [1]: 32.5 nM

CCO/C(O)=C1\C(CS(=O)(=O)c2ccc(OC)cc2)=NC(C)=C(C#N)C1c1ccccc1C(F)(F)F (stereo not given)
IC50 [1]: 109 nM
EC25 [2]: 300 nM
EC25 [3]: inactive

CO/C(O)=C1\C(C[S+]([O-])c2ccccc2)=NC(C)=C(C#N)C1c1ccccc1C(F)(F)F (stereo not given)
IC50 [1]: > 1000 nM
EC25 [2]: 1480 nM
EC25 [3]: 260 nM

CCO/C(O)=C1\C(CS(=O)(=O)c2ccccc2)=NC(C)=C(C#N)C1c1ccccn1 (stereo not given)
IC50 [1]: > 1000 nM

CCO/C(O)=C1\C(C[S+]([O-])c2ccccc2F)=NC(C)=C(C#N)C1c1ccccc1C(F)(F)F (stereo not given)
IC50 [1]: > 1000 nM
EC25 [2]: 360 nM
EC25 [3]: 930 nM

CCOC(=O)C1=C(CS(=O)(=O)c2ccccc2)N(C)C2=C(C(=O)CCC2)C1c1ccccc1C(F)(F)F (stereo not given)
EC25 [2]: 180 nM
EC25 [3]: <100 nM

CC1=C(C#N)C(c2ccccc2C(F)(F)F)/C(=C(\O)OCCN(C)Cc2ccccc2)C(C[S+]([O-])c2ccccc2)=N1 (stereo not given)
IC50 [1]: > 1000 nM
EC25 [2]: 420 nM
EC25 [3]: 120 nM

CC1=C(C#N)C(c2ccccc2C(F)(F)F)C(C(=O)O)=C(CSc2ccccc2)N1 (stereo not given)
IC50 [1]: > 1000 nM

CCO/C(O)=C1\C(CSc2ccccc2)=NC(C)=C(C#N)C1c1ccccc1C(F)(F)F (stereo not given)
IC50 [1]: 450 nM

CCOC(=O)C1=C(CSc2ccccc2)N(CCN(CC)CC)C(C)=C(C#N)C1c1ccccc1C(F)(F)F (stereo not given)
IC50 [1]: 1000 nM

CCOC(=O)C1=C(C)N=C(CSc2ccccc2)/C(=C(/O)OCC)C1c1cccnc1 (stereo not given)
IC50 [1]: 523 nM

CCOC(=O)C1=C(C[S+]([O-])c2ccccc2)NC(C)=C(C#N)C1c1ccccc1C(F)(F)F (stereo in doubt; 29a)
IC50 [1]: 1600 nM
EC25 [3]: 120 nM

CCO/C(O)=C1\C(C[S+]([O-])c2ccccc2Cl)=NC(C)=C(C#N)C1c1ccccc1C(F)(F)F (stereo not given)
IC50 [1]: > 1000 nM
EC25 [2]: 260 nM
EC25 [3]: 200 nM

CCO/C(O)=C1\C(C[S+]([O-])c2ccccn2)=NC(C)=C(C#N)C1c1ccccc1C(F)(F)F (stereo not given)
IC50 [1]: 1900 nM

CCO/C(O)=C1\C(C[S+]([O-])c2ccc(NC(C)=O)cc2)=NC(C)=C(C#N)C1c1ccccc1C(F)(F)F (stereo not given)
IC50 [1]: > 1000 nM

CCOC(=O)C1=C(C)N=C(C[S+]([O-])c2ccc(OC)cc2)/C(=C(/O)OCC)C1c1ccccc1C(F)(F)F (stereo in doubt; 8b)
IC50 [1]: 18 nM

CCO/C(O)=C1\C(CS(=O)(=O)c2ccncc2)=NC(C)=C(C#N)C1c1ccccc1C (stereo not given)
IC50 [1]: 1410 nM

CCO/C(O)=C1\C(CSc2ccncc2)=NC(C)=C(C#N)C1c1cccc(Cl)c1Cl (stereo not given)
IC50 [1]: 1400 nM

CC1=C(C#N)C(c2ccccc2C(F)(F)F)C(C(=O)O)=C(C[S+]([O-])c2ccccc2)N1 (stereo not given)
IC50 [1]: > 1000 nM

CCO/C(O)=C1\C(CS(=O)(=O)c2ccccc2C)=NC(C)=C(C#N)C1c1ccccc1C(F)(F)F (stereo not given)
IC50 [1]: > 1000 nM
EC25 [2]: 470 nM
EC25 [3]: 320 nM

CCO/C(O)=C1\C(CSc2ccncc2)=NC(C)=C(C#N)C1c1ccccc1C(F)(F)F (stereo not given)
IC50 [1]: 1000 nM

CCOC(=O)C1=C(C[S+]([O-])c2ccccc2)NC(C)=C(C#N)C1c1cccc([N+](=O)[O-])c1 (stereo in doubt; 32a)
IC50 [1]: > 1000 nM
EC25 [3]: 2500 nM

CCOC(=O)C1=C(C)N=C(C[S+]([O-])c2ccncc2)/C(=C(/O)OCC)C1c1ccccc1C(F)(F)F (stereo not given)
IC50 [1]: 37.4 nM

CCOC(=O)C1=C(C)N=C(C[S+]([O-])c2ccccc2)/C(=C(/O)OCC)C1c1cccnc1 (stereo not given)
IC50 [1]: > 1000 nM

CCO/C(O)=C1\C(C[S+]([O-])c2ccccc2C)=NC(C)=C(C#N)C1c1ccccc1C(F)(F)F (stereo not given)
IC50 [1]: > 1000 nM
EC25 [2]: 800 nM
EC25 [3]: 130 nM

CCO/C(O)=C1\C(C[S+]([O-])c2ccccc2)=NC(C)=C(C#N)C1c1ccccn1 (stereo not given)
IC50 [1]: > 1000 nM

C=CCO/C(O)=C1\C(CSc2ccccc2)=NC(C)=C(C#N)C1c1ccccc1C(F)(F)F (stereo not given)
IC50 [1]: 580 nM

CCO/C(O)=C1\C(C(C)S(=O)(=O)c2ccccc2)=NC2=C(C(=O)CCC2)C1c1ccccc1C(F)(F)F (stereo not given)
EC25 [2]: 1400 nM
EC25 [3]: <100 nM

CCO/C(O)=C1\C(CSc2ccccc2)=NC(C)=C(C#N)C1c1cccc([N+](=O)[O-])c1 (stereo not given)
IC50 [1]: 870 nM

CCO/C(O)=C1\C(CS(=O)(=O)c2ccccc2)=NC(C)=C(C#N)C1c1cccc[n+]1[O-] (stereo not given)
IC50 [1]: > 1000 nM

CCOC(=O)C1=C(C)N=C(C[S+]([O-])c2ccc(OC)cc2)/C(=C(/O)OCC)C1c1ccccc1C(F)(F)F (stereo in doubt; 8a)
IC50 [1]: 21 nM

CCOC(=O)C1=C(C[S+]([O-])c2ccccc2)NC(C)=C(C#N)C1c1cccc([N+](=O)[O-])c1 (stereo in doubt; 32b)
IC50 [1]: > 1000 nM
EC25 [3]: 3000 nM

CCO/C(O)=C1\C(C[S+]([O-])c2ccccc2)=NC(C)=C(C#N)C1c1ccco1 (stereo not given)
IC50 [1]: > 1000 nM

CCO/C(O)=C1\C(CS(=O)(=O)c2ccccc2)=NC(C)=C(C#N)C1c1ccccc1Cl (stereo not given)
IC50 [1]: 720 nM

CCO/C(O)=C1\C(CSc2ccccc2)=NC(C)=C(C#N)C1c1ccccn1 (stereo not given)
IC50 [1]: > 1000 nM

CC1=C(C#N)C(c2ccccc2C(F)(F)F)/C(=C(\O)OCCO)C(C[S+]([O-])c2ccccc2)=N1 (stereo not given)
IC50 [1]: 1000 nM

CCOC(=O)C1=C(C)N=C(C[S+]([O-])c2ccccn2)/C(=C(/O)OCC)C1c1ccccc1C(F)(F)F (stereo not given)
IC50 [1]: 10 nM

CCO/C(O)=C1\C(CSc2ccccn2)=NC(C)=C(C#N)C1c1ccccc1C(F)(F)F (stereo not given)
IC50 [1]: > 1000 nM

CCO/C(O)=C1\C(CSc2ccc(OC)cc2)=NC(C)=C(C#N)C1c1ccccc1C(F)(F)F (stereo not given)
IC50 [1]: 71 nM

CCO/C(O)=C1\C(C[S+]([O-])c2ccccc2)=NC(C)=C(C#N)C1C1CCCCC1 (stereo not given)
IC50 [1]: > 1000 nM

CCO/C(O)=C1\C(CSc2ccccc2Cl)=NC(C)=C(C#N)C1c1ccccc1C(F)(F)F (stereo not given)
IC50 [1]: > 1000 nM

CCCCc1ccc(S(=O)(=O)CC2=NC(C)=C(C#N)C(c3ccccc3C(F)(F)F)/C2=C(\O)OCC)c(C)c1 (stereo not given)
IC50 [1]: > 1000 nM

CCO/C(O)=C1\C(CSc2ccncc2)=NC(C)=C(C#N)C1c1ccccc1Cl (stereo not given)
IC50 [1]: 366 nM

CCO/C(O)=C1\C(CS(=O)(=O)c2ccccc2)=NC(C)=C(C#N)C1c1cccnc1 (stereo not given)
IC50 [1]: > 1000 nM

CCO/C(O)=C1\C(CSc2ccc(Cl)c(Cl)c2)=NC(C)=C(C#N)C1c1ccccc1C(F)(F)F (stereo not given)
IC50 [1]: 69 nM

CCOC(=O)C1=C(C)NC(C[S+]([O-])c2ccccc2C)=C(C(=O)OCC)C1c1ccccc1C(F)(F)F (stereo in doubt; 10a)
IC50 [1]: 160 nM

CCOC(=O)C1=C(C)N=C(CSc2ccccc2)/C(=C(/O)OCC)C1c1ccccc1C(F)(F)F (stereo not given)
IC50 [1]: 1.6 nM

CCO/C(O)=C1\C(C[S+]([O-])c2ccccc2)=NC(C)=C(C#N)C1c1ccccc1OC(F)F (stereo not given)
IC50 [1]: > 1000 nM

CC1=C(C#N)C(c2ccccc2C(F)(F)F)/C(=C(\O)OCCC#N)C(CSc2ccccc2)=N1 (stereo not given)
IC50 [1]: 1000 nM

CCO/C(O)=C1\C(C[S+]([O-])c2ccccc2)=NC(C)=C(C#N)C1c1ccccc1 (stereo not given)
IC50 [1]: > 1000 nM

CCO/C(O)=C1\C(C[S+]([O-])c2ccc(Cl)c(Cl)c2)=NC(C)=C(C#N)C1c1ccccc1C(F)(F)F (stereo not given)
IC50 [1]: 681 nM

CCO/C(O)=C1\C(CSc2ccccc2)=NC(C)=C(C#N)C1c1ccco1 (stereo not given)
IC50 [1]: 1354 nM

CC1=C(C#N)C(c2ccccc2C(F)(F)F)/C(=C(\O)OCC(O)CO)C(CS(=O)(=O)c2ccccc2)=N1 (stereo not given)
IC50 [1]: > 1000 nM

CCOC(=O)C1=C(C)N=C(CSc2ccccn2)/C(=C(/O)OCC)C1c1ccccc1C(F)(F)F (stereo not given)
IC50 [1]: 51 nM

CCOC(=O)C1=C(C)NC(C[S+]([O-])c2ccccc2C)=C(C(=O)OCC)C1c1ccccc1C(F)(F)F (stereo in doubt; 10b)
IC50 [1]: 170 nM

CCO/C(O)=C1\C(CSc2ccccc2F)=NC(C)=C(C#N)C1c1ccccc1C(F)(F)F (stereo not given)
IC50 [1]: 267 nM

CC1=C(C#N)C(c2ccccc2C(F)(F)F)/C(=C(\O)OCCN2CCOCC2)C(C[S+]([O-])c2ccccc2)=N1 (stereo not given)
IC50 [1]: > 1000 nM

CCO/C(O)=C1\C(CSc2ccc(Cl)cc2)=NC(C)=C(C#N)C1c1ccccc1C(F)(F)F (stereo not given)
IC50 [1]: 100 nM

CCO/C(O)=C1\C(C[S+]([O-])c2ccc(Cl)cc2)=NC(C)=C(C#N)C1c1ccccc1C(F)(F)F (stereo not given)
IC50 [1]: > 1000 nM

CCO/C(O)=C1\C(CS(=O)(=O)c2ccccc2)=NC(C)=C(C#N)C1c1ccco1 (stereo not given)
IC50 [1]: 254 nM

CCOC(=O)C1=C(C[S+]([O-])c2ccccc2)N(C)C(C)=C(C#N)C1c1ccccc1C(F)(F)F (stereo not given)
IC50 [1]: > 1000 nM

CCCCc1ccc(SCC2=NC(C)=C(C#N)C(c3ccccc3C(F)(F)F)/C2=C(\O)OCC)c(C)c1 (stereo not given)
IC50 [1]: > 1000 nM

CCO/C(O)=C1\C(CSc2ccccc2C)=NC(C)=C(C#N)C1c1ccccc1C(F)(F)F (stereo not given)
IC50 [1]: > 1000 nM

CCO/C(O)=C1\C(CS(=O)(=O)c2ccncc2)=NC(C)=C(C#N)C1c1cccc(Cl)c1Cl (stereo not given)
IC50 [1]: 434 nM

CO/C(O)=C1\C(CSc2ccccc2)=NC(C)=C(C#N)C1c1ccccc1C(F)(F)F (stereo not given)
IC50 [1]: 1000 nM

CCO/C(O)=C1\C(CSc2ccccc2)=NC(C)=C(C#N)C1c1ccccc1 (stereo not given)
IC50 [1]: > 1000 nM

CCOC(=O)C1=C(C)N=C(C[S+]([O-])c2ccccc2)/C(=C(/O)OCC)C1c1ccccc1C(F)(F)F (stereo not given)
IC50 [1]: 27 nM

Reference: ChEMBL document CHEMBL1125592, “Calcium channel blocking and positive inotropic activities of ethyl 5-cyano-1,4-dihydro-6-methyl-2-[(phenylsulfonyl)methyl]-4-aryl-3- pyridine-carboxylate and analogues. Synthesis and structure-activity relationships” (J Med Chem, 1991)
